Source: ChEMBL document CHEMBL4177768, “Synthesis and Biological Evaluation of Derivatives of Indoline as Highly Potent Antioxidant and Anti-inflammatory Agents” (J Med Chem, 2018)
Calls of active or inactive are those of the source. The calls are words filed in the database; no cut-off is given here.

Tests used:
RAW264.7 [1] = assay: Antiinflammatory activity in mouse RAW264.7 cells assessed as reduction in LPS-induced IL6 production at 1 pM to 100 nM incubated for 2 hrs prior to LPS challenge measured after 24 hrs by ELISA; type: functional, cell-based
How it was run: (§1)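 RAW 264.7 macrophages were plated at 1×10^5 per well, grown overnight and washed with PBS. Compounds in water (final 1 pM-100 nM, medium with 2% FCS) were added 2 h at 37 °C before E. coli 0111:B4 LPS, 2.5 µg/mL. TNF-α was sampled at 8 h; IL-6 and nitrite (Griess) at 24 h. ELISA was used for cytokines. Values are % of the LPS + medium value in each experiment. Budesonide was the reference. 2-3 experiments, 6 wells per concentration.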

RAW264.7 [2] = assay: Antiinflammatory activity in mouse RAW264.7 cells assessed as reduction in LPS-induced nitric oxide production at 1 pM to 100 nM incubated for 2 hrs prior to LPS challenge measured after 24 hrs by Griess assay; type: functional, cell-based; how it was run: as §1
RAW264.7 [3] = assay: Antiinflammatory activity in mouse RAW264.7 cells assessed as reduction in LPS-induced TNF-alpha production at 1 pM to 100 nM incubated for 2 hrs prior to LPS challenge measured after 8 hrs by ELISA; type: functional, cell-based; how it was run: as §1
RAW264.7 [4] = assay: Cytoprotective activity against H2O2-induced oxidative stress in mouse RAW264.7 cells assessed as cell viability at 10 nM incubated for 2 hrs prior to H2O2 addition measured after 24 hrs by MTT assay (reference value: 68 to 72.8%); type: functional; conditions: read-out: Activity
RAW264.7 [5] = assay: Antiinflammatory activity in mouse RAW264.7 cells assessed as reduction in LPS-induced TNF-alpha production at 100 pM to 100 nM incubated for 2 hrs prior to LPS challenge measured after 8 hrs by ELISA; type: functional, cell-based; how it was run: as §1
RAW264.7 [6] = assay: Antiinflammatory activity in mouse RAW264.7 cells assessed as reduction in LPS-induced IL-6 production at 100 pM to 100 nM incubated for 2 hrs prior to LPS challenge measured after 24 hrs by ELISA; type: functional, cell-based; how it was run: as §1
[7] = Cytotoxicity against mouse RAW264.7 cells assessed as cell viability at 10^-7 M after 24 hrs by MTT assay relative to control; type: cell-based; conditions: read-out: Activity
How it was run: (§2)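 RAW 264.7 cells, seeded at 1×10^4 cells/mL and incubated 24 h, were exposed to compound from 1 pM to 100 nM. Viability was read by MTT (final 0.5 mg/mL, 1 h at 37 °C), with formazan dissolved in DMSO and OD at 570 nm. Results are compared with medium-only cells.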

[8] = Cytotoxicity against mouse RAW264.7 cells assessed as cell viability at 10^-12 M after 24 hrs by MTT assay relative to control; type: cell-based; conditions: read-out: Activity; how it was run: as §2
RAW264.7 [9] = assay: Cytoprotective activity against H2O2-induced oxidative stress in mouse RAW264.7 cells assessed as decrease in LDH release at 1 pM incubated for 2 hrs prior to H2O2 addition by colorimetric assay relative to control; type: functional; design: scale not given: the % may be the effect or the level left
How it was run: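 RAW 264.7 cells were seeded and pretreated with compound before H2O2 100 µM, in serum-free medium. Collected medium was centrifuged and incubated with reaction mix 30 min at room temperature. LDH was measured as NADH formation by colorimetric read at 490 nm. n = 8-10 replicates per concentration.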

[10] = Cytotoxicity against mouse RAW264.7 cells assessed as cell viability at 10^-10 M after 24 hrs by MTT assay relative to control; type: cell-based; conditions: read-out: Activity; how it was run: as §2
RAW264.7 [11] = assay: Cytoprotective activity against H2O2-induced oxidative stress in mouse RAW264.7 cells assessed as decrease in LDH release at 1 pM incubated for 2 hrs prior to H2O2 addition by colorimetric assay relative to control; design: scale not given: the % may be the effect or the level left
RAW264.7 [12] = assay: Cytoprotective activity against H2O2-induced oxidative stress in mouse RAW264.7 cells assessed as cell viability at 100 nM incubated for 2 hrs prior to H2O2 addition measured after 24 hrs by MTT assay (reference value: 68 to 72.8%); type: functional; conditions: read-out: Activity
[13] = Cytotoxicity against mouse RAW264.7 cells assessed as cell viability at 10^-11 M after 24 hrs by MTT assay relative to control; type: cell-based; conditions: read-out: Activity; how it was run: as §2
[14] = Cytotoxicity against mouse RAW264.7 cells assessed as cell viability at 10^-8 M after 24 hrs by MTT assay relative to control; type: cell-based; conditions: read-out: Activity; how it was run: as §2
[15] = Cytotoxicity against mouse RAW264.7 cells assessed as cell viability at 10^-9 M after 24 hrs by MTT assay relative to control; type: cell-based; conditions: read-out: Activity; how it was run: as §2
Mus musculus [16] = assay: Antiinflammatory activity in Balb/C mouse assessed as reduction in LPS-induced IL6 production in spleen at 1 umol/kg, sc administered LPS 15 mins post compound treatment measured after 4 hrs by ELISA; type: functional, organism-based
How it was run: (§3)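 Male Balb/C mice, 7-8 weeks old, given compound sc (0.1, 1 or 10 µmoles/kg) or saline. LPS 10 mg/kg was given ip 15 min later, and mice were killed 4 h after that. Spleens were homogenized in PBS with protease inhibitor and centrifuged at 14,000 g, 4 °C. Cytokines in plasma and tissue supernatants were measured by ELISA, with protein by BCA. Dexamethasone 5.6 µmoles/kg was the reference. n = 8-10 mice per treatment.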

Mus musculus [17] = assay: Acute toxicity in Balb/C mouse assessed as change in food intake at 100 umol/kg, sc measured over 72 hrs; type: organism-based; conditions: in vivo
How it was run: (§4)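 Male Balb/C mice, 24-28 g, groups of 3; single sc injection of compound at 100 μmoles/kg or saline (1 mL/100 g). Food and water intake, body weight and general activity monitored over 72 h against saline-injected animals.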

Mus musculus [18] = assay: Antiinflammatory activity in Balb/C mouse assessed as reduction in LPS-induced IL6 production in liver at 0.1 to 10 umol/kg, sc administered LPS 15 mins post compound treatment measured after 4 hrs by ELISA; type: functional, organism-based
Mus musculus [19] = assay: Antiinflammatory activity in Balb/C mouse assessed as reduction in LPS-induced TNF-alpha production in plasma at 1 umol/kg, sc administered LPS 15 mins post compound treatment measured after 4 hrs by ELISA; type: functional, organism-based; how it was run: as §3
RAW264.7 [20] = assay: Antiinflammatory activity in mouse RAW264.7 cells assessed as reduction in LPS-induced IL-6 production at 1 nM incubated for 2 hrs prior to LPS challenge measured after 24 hrs by ELISA; type: functional; how it was run: as §1
Mus musculus [21] = assay: Acute toxicity in Balb/C mouse assessed as change in water intake at 100 umol/kg, sc measured over 72 hrs; type: organism-based; conditions: in vivo; how it was run: as §4
Mus musculus [22] = assay: Acute toxicity in Balb/C mouse assessed as change in body weight at 100 umol/kg, sc measured over 72 hrs; type: organism-based; conditions: in vivo; how it was run: as §4
Mus musculus [23] = assay: Antiinflammatory activity in Balb/C mouse assessed as reduction in LPS-induced IL6 production in brain at 0.1 to 10 umol/kg, sc administered LPS 15 mins post compound treatment measured after 4 hrs by ELISA; type: functional, organism-based
RAW264.7 [24] = assay: Cytoprotective activity against H2O2-induced oxidative stress in mouse RAW264.7 cells assessed as decrease in caspase-3 activity at 1 pM incubated for 4 hrs prior to H2O2 addition measured after 90 mins by caspase-GloR reagent-based luminescence assay relative to control; type: functional; design: scale not given: the % may be the effect or the level left
How it was run: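 RAW 264.7 macrophages were pretreated with compound (1 pM or 1 nM) 4 h before H2O2 100 µM. Medium was replaced with fresh DMEM after 90 min and plates were incubated overnight. Caspase-Glo 3/7 reagent was added and luminescence read after 30 min at room temperature. Mean ± SD, 4-6 replicates.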

RAW264.7 [25] = assay: Antiinflammatory activity in mouse RAW264.7 cells assessed as reduction in LPS-induced IL-6 production at 100 pM incubated for 2 hrs prior to LPS challenge measured after 24 hrs by ELISA; type: functional; how it was run: as §1
Mus musculus [26] = assay: Acute toxicity in Balb/C mouse assessed as change in activity at 100 umol/kg, sc measured over 72 hrs; type: organism-based; conditions: in vivo; how it was run: as §4
Mus musculus [27] = assay: Antiinflammatory activity in Balb/C mouse assessed as reduction in LPS-induced TNF-alpha production in spleen at 1 umol/kg, sc administered LPS 15 mins post compound treatment measured after 4 hrs by ELISA; type: functional, organism-based; how it was run: as §3
Mus musculus [28] = assay: Antiinflammatory activity in Balb/C mouse assessed as reduction in LPS-induced IL6 production in plasma at 1 umol/kg, sc administered LPS 15 mins post compound treatment measured after 4 hrs by ELISA; type: functional, organism-based; how it was run: as §3
RAW264.7 [29] = assay: Cytoprotective activity against H2O2-induced oxidative stress in mouse RAW264.7 cells assessed as cell viability at 1 pM incubated for 2 hrs prior to H2O2 addition measured after 24 hrs by MTT assay (reference value: 68 to 72.8%); type: functional; conditions: read-out: Activity

Compound	Activity (RAW264.7 [2])	Activity (RAW264.7 [3])	viability at 0.01 µM (RAW264.7 [4]) [%]	Activity (RAW264.7 [5])	Activity (RAW264.7 [6])	viability at 24 h, 0.1 µM [7] [%]	viability at 24 h, 1e-06 µM [8] [%]	viability at 24 h, 0.0001 µM [10] [%]	viability at 24 h, 1e-05 µM [13] [%]	viability at 24 h, 0.01 µM [14] [%]	viability at 24 h, 0.001 µM [15] [%]	other results
COC(=O)CCN1CCc2ccc(C)cc21	inactive	inactive	87.2	–	–	–	–	–	–	–	–	Activity (RAW264.7 [1]): inactive
CC(C)NCCCN1CCc2cccc(O)c21.Cc1ccc(S(C)(=O)=O)cc1.Cc1ccc(S(C)(=O)=O)cc1	–	–	–	inactive	inactive	–	–	–	–	–	–	–
Cl.OCCCN1CCc2ccccc21	–	–	–	Active	Active	94.4	89.5	91.6	89.9	92.3	95.1	Activity (RAW264.7 [9]): 16%; Activity (RAW264.7 [11]): 16%; viability at 0.1 µM (RAW264.7 [12]): 89.8%
COC(=O)CCN1CCc2ccccc21.Cl	Active	Active	85.9	–	–	90.8	95	93.3	91.5	91.8	92.6	Activity (Mus musculus [16]): Active; Activity (Mus musculus [17]): Non-Toxic; Activity (Mus musculus [18]): Active; Activity (Mus musculus [19]): Active; Activity (RAW264.7 [20]): Active; Activity (Mus musculus [21]): Non-Toxic; Activity (RAW264.7 [9]): 16%; Activity (Mus musculus [22]): Non-Toxic; Activity (Mus musculus [23]): Active; Activity (RAW264.7 [24]): 60%; Activity (RAW264.7 [11]): 16%; Activity (RAW264.7 [25]): Active; Activity (Mus musculus [26]): Non-Toxic; Activity (Mus musculus [27]): Active; Activity (Mus musculus [28]): Active
CCCC1O[C@@H]2C[C@H]3[C@@H]4CCC5=CC(=O)C=C[C@]5(C)[C@H]4[C@@H](O)C[C@]3(C)[C@]2(C(=O)CO)O1 (stereo not given in full)	Active	–	–	Active	Active	–	–	–	–	–	–	–
CC(C)NC(=O)CCN1CCc2cc(Cl)ccc21	inactive	inactive	–	–	–	103	95.6	98.2	96.3	104	97.9	Activity (RAW264.7 [1]): inactive; viability at 1 pM (RAW264.7 [29]): 95.7%
c1ccc2c(c1)CCN2 [INDOLINE]	–	–	90.4	–	–	–	–	–	–	–	–	–
